The RNAGym collection of RNA variant scans (doi:10.1101/gad.245936.114)
This sample holds only a part of the variants without activity.

B1: tRNA (parent)
chain: CUCUCGGUAGCCAAGUUGGUUUAAGGCGCAAGACUUUAAUUUAUCACUACGAAAUCUUGAGAUCGGGCGUUCGACUCGCCCCCGGGAGAUUUUUUCCUCGAGCAA

Variants of: B1
Assay: nonsense suppression (GFP-seq) (ratio to wild type); higher = more function; SUP4oc tRNA, yeast GFP reporter sort-seq
Summary of the method: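 Each variant's nonsense suppression (GFPSEQ) is a cell-share-weighted bin median GFP/RFP relative to the unmutated parent tRNA. Yeast with genome-integrated tRNA variants from a ~3% random-mutation library, a galactose-driven GFP ochre reporter and RFP were grown in raffinose/galactose medium with 80 mg/L adenine, then sorted into GFP/RFP bins for Illumina sequencing. Variants needed ≥100 reads and ≥30 cells.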

Row | Variant | nonsense suppression
1 | G32C A62U G65C C80A G88A | ≤ 0.026
2 | G32A C79A G88A | ≤ 0.026
3 | A31C G61A C75G | ≤ 0.026
4 | A31U U70A | ≤ 0.026
5 | A31U U70C | ≤ 0.026
6 | C27U G28A | 0.0265
7 | C29A G73A | ≤ 0.026
8 | A31U U63A | 0.0391
9 | A31U U63G | 0.0763
10 | A30U A89U | 0.0434
11 | C29U C82U | 0.224
12 | A30U A60G | 0.27
13 | A30U A60U | 0.769
14 | C29U A31G | 0.0421
15 | A30G C77U | ≤ 0.026
16 | G28U U76A | ≤ 0.026
17 | A31G A54C | 0.0977
18 | A31G A54U | 0.627
19 | G32C U63C | ≤ 0.026
20 | C29U G67C | ≤ 0.026
21 | C29A A54U C56U G66C | ≤ 0.026
22 | C29U C77G | 0.0454
23 | A30U G67A G73U A74G C81A | ≤ 0.026
24 | A31G C82U | 0.25

Row | Variant | nonsense suppression
25 | G32C A62G C80U | ≤ 0.026
26 | G28A C29U | 1.15
27 | G32A U70A C72A | ≤ 0.026
28 | A30U G61A | 0.0365
29 | A30G U76A | 0.043
30 | C27U A31U | 0.0324
31 | G28C C34U | ≤ 0.026
32 | A31C A60U | 0.222
33 | A31G A33G C56A G65U | ≤ 0.026
34 | A30G C79U | 0.207
35 | G28U U35A | ≤ 0.026
36 | G32U C56G | 0.207
37 | G32C C81G | ≤ 0.026
38 | G28C A60C | 0.235
39 | C27U U58A | ≤ 0.026
40 | C29U G84A | 0.0288
41 | A31C U76G | ≤ 0.026
42 | A30U C77G | 0.0332
43 | A30U C77U | ≤ 0.026
44 | A31U G61U | 0.0345
45 | C29A U55G | ≤ 0.026
46 | A30G G85A | 0.793
47 | A30G G85C | ≤ 0.026
48 | A31G C34G U76G | ≤ 0.026

Row | Variant | nonsense suppression
49 | A30U A62G C81G | ≤ 0.026
50 | G28A U76C | 1.09
51 | G28A U76G | ≤ 0.026
52 | C29U A87G | 0.438
53 | C29U C72U | 0.101
54 | C27U A54U | 0.104
55 | C27U A54C | 0.0314
56 | G32C U76A | ≤ 0.026
57 | C29U C79U G86A | ≤ 0.026
58 | A30U G69C C72U | ≤ 0.026
59 | C27G G73C | ≤ 0.026
60 | A30U C81A | 0.0383
61 | G32U U70C | ≤ 0.026
62 | A30G G78A | 0.101
63 | A30G C82U | 0.0497
64 | C29G A87G | ≤ 0.026
65 | G28A U63A C68G U70A G85C | ≤ 0.026
66 | A31C G32U | ≤ 0.026
67 | A31C G59C | ≤ 0.026
68 | G28A G66C A87U | ≤ 0.026
69 | G32U U63A C82U | 0.0283
70 | C29G G78A | ≤ 0.026
71 | C27G U58A U63A | ≤ 0.026
72 | C27U U63C | 0.0314

Row | Variant | nonsense suppression
73 | A31U U76A | 0.0413
74 | A31G C79U | 0.77
75 | A30U A60U C68U | 0.0354
76 | A30U U35G G65U | ≤ 0.026
77 | G28C U63C | 0.114
78 | G28C U63A | 0.225
79 | A31U G73C C81G | ≤ 0.026
80 | A31C A60U C75A | 1.23
81 | G28C U57A | 0.0447
82 | G28C U57C | 0.0349
83 | C27G G28A | ≤ 0.026
84 | G28C G59A | ≤ 0.026
85 | G28C C79A G85C | 0.0328
86 | A30U G85A | 0.52
87 | A30U G85U | 0.0315
88 | C27U A30U G85C | ≤ 0.026
89 | C29A U57A G73A | ≤ 0.026
90 | A30U C64U | ≤ 0.026
91 | C27U | 0.183
92 | A30G A31G A60U | 0.726
93 | A31U U55G G67C | ≤ 0.026
94 | C27U U58A G59A | ≤ 0.026
95 | G28C G73U | 0.0322
96 | A31G | 1.08

Row | Variant | nonsense suppression
97 | A31U | 0.177
98 | A31U G59A C80U | ≤ 0.026
99 | A30G G59C A60C | ≤ 0.026
100 | C29G U58A | ≤ 0.026
101 | A31U C64U C72U | ≤ 0.026
102 | A31G C34U | ≤ 0.026
103 | A30U U58A G78U | 0.776
104 | G28U G61C | 0.321
105 | G28U G61U | 0.191
106 | G28C G61C | 0.386
107 | A30G C64U | 0.0605
108 | A30G U63C | 0.205
109 | C27U U35A U58A G65A G78C | ≤ 0.026
110 | C29U U35C | 0.0545
111 | C29U U63C G85A | 0.849
112 | A31G C75U | 1.05
113 | A31G C75A | 1.06
114 | A33C G61A A62G G73C | ≤ 0.026
115 | C29U U57A U63G | ≤ 0.026
116 | A31U A62U | 0.0539
117 | G28C | 1.17
118 | G28A | 0.975
119 | C27U C80U | 0.0446
120 | C29U G61U | 0.754

Row | Variant | nonsense suppression
121 | C29U G61A | 0.83
122 | C29U G61C | 0.0261
123 | G32U G66A | ≤ 0.026
124 | A30G C75U | 1.19
125 | A30U G84U | 0.423
126 | C27U C75A | 0.641
127 | A31U G73U | ≤ 0.026
128 | G28A U63C G85U | 0.0331
129 | A33C C56A G78A | ≤ 0.026
130 | A30G C72G | 0.0409
131 | G28U A30C A33G A54G U76C C79A | ≤ 0.026
132 | G28C G67A | 0.0635
133 | G32A U76G | ≤ 0.026
134 | A30C A60U U63A G69C | ≤ 0.026
135 | C29A C72A U76A | ≤ 0.026
136 | G28A C82U | 1.15
137 | C29G G59A C80G | ≤ 0.026
138 | A31G C77A | ≤ 0.026
139 | A30G C83A | ≤ 0.026
140 | C29U G65A C81U | 1.14
141 | G32U U71C G84A | ≤ 0.026
142 | C29U A54U | 0.869
143 | A30G A60G | 0.108
144 | G32U C79A | ≤ 0.026

Row | Variant | nonsense suppression
145 | C27U A74C | 0.0355
146 | A31U U57A | 0.963
147 | A30U U63A | 0.157
148 | A30G G59A G73C | ≤ 0.026
149 | C29G A33G G67A U71G G86A | 1.12
150 | A31U A60C C75A | 0.184
151 | G28A A54C C68U | 0.18
152 | A30U A54C | 0.0467
153 | C29U U76C | 0.772
154 | C29U U76A | 0.224
155 | C29U A31C C68U C77A | ≤ 0.026
156 | C27U G61C | 0.0306
157 | A30C U70C | ≤ 0.026
158 | C27G U57C G59U G86U | ≤ 0.026
159 | G32U U55G A62C | ≤ 0.026
160 | C29G G32A G67U C75A | ≤ 0.026
161 | G28A G67A | 0.209
162 | A30G A54C | 0.077
163 | A30G A54U | 1.2
164 | G28A A60G | 1.07
165 | G28U U71G | ≤ 0.026
166 | A30U C82G | ≤ 0.026
167 | A30G A74U | 0.028
